Measured values taken from ChEMBL document CHEMBL1151760, “Novel high-affinity and selective biaromatic 4-substituted gamma-hydroxybutyric acid (GHB) analogues as GHB ligands: design, synthesis, and binding studies” (J Med Chem, 2008).

Tests used:
[1] = biological target: GHB high-affinity binding site (Rattus norvegicus); assay: Displacement of [3H]NCS-382 from GHB high-affinity binding site in rat brain homogenate
[2] = Displacement of [3H]GABA from GABAB receptor in rat brain synaptic membranes; type: cell membranes, Membrane
Summary of the method: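 Adult male Sprague-Dawley rat cortex and central hemisphere synaptic membranes, thawed and washed four times by homogenization in 50 mM Tris-HCl pH 7.4 and 48000g spins at 4 °C. 200 µg protein was incubated with 5 nM [3H]GABA, 40 µM isoguvacine to saturate GABAA sites, and 0.1 mM displacer in Tris-HCl with 2.5 mM CaCl2, pH 7.4, for 45 min at 25 °C. Nonspecific binding was set with 0.1 mM baclofen. Bound counts were read by filtration and scintillation.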

[3] = Displacement of [3H]muscimol from GABAA receptor in rat brain synaptic membranes; type: cell membranes, Membrane
Summary of the method: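 Washed synaptic membranes from adult male Sprague-Dawley rat cortex and central hemispheres in 50 mM Tris-HCl pH 7.4. 100 µg protein was incubated with 5 nM [3H]muscimol and 0.1 mM displacer at 0 °C for 60 min. Nonspecific binding was set with 1 mM GABA. Bound counts were read by filtration and scintillation. Triplicates, at least two independent experiments.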

SMILES	Ki [1] [nM]	pKi [1]	IC50 [2] [nM]	IC50 [3] [nM]
Cc1ncsc1/C=C/c1ccc(C(O)CCC(=O)[O-])cc1.[Li+] (stereo unspecified)	250	6.62	–	–
O=C([O-])CCC(O)c1ccc(OCc2ccccc2F)cc1.[Li+] (racemic)	41	7.39	–	–
COc1ccc(/C=C/c2ccc(C(O)CCC(=O)[O-])cc2)cc1.[Li+] (stereo unspecified)	180	6.75	–	–
O=C([O-])CCC(O)c1ccc(/C=C/c2ccccc2Cl)cc1.[Li+] (stereo unspecified)	54	7.28	–	–
O=C([O-])CCC(O)c1ccc(Cc2ccccc2)cc1.[Li+] (racemic)	120	6.94	–	–
O=C(O)CCC(=O)c1ccc(Cc2ccccc2)cc1	15000	4.83	–	–
O=C([O-])CCC(O)c1ccc(OCc2ccccc2Br)cc1.[Li+] (racemic)	53	7.28	–	–
O=C([O-])CCC(O)c1ccc(OCc2ccc(F)cc2)cc1.[Li+] (racemic)	93	7.03	–	–
O=C([O-])CCC(O)c1ccc(/C=C/c2ccccc2)cc1.[Li+] (stereo unspecified)	160	6.79	> 100000	> 100000
O=C(O)CCC(=O)c1ccc(CCc2ccccc2)cc1	8800	5.07	–	–
O=C([O-])CCC(O)c1ccc(OCc2cccs2)cc1.[Li+] (racemic)	96	7.03	–	–
O=C([O-])CCC(O)c1ccc(OCc2ccccc2I)cc1.[Li+] (racemic)	60	7.22	> 100000	> 100000
O=C([O-])CC[C@H](O)c1ccc(OCc2ccccc2I)cc1.[Li+]	220	6.66	–	–
O=C([O-])CCC(O)c1ccc(/C=C/c2ccccn2)cc1.[Li+] (stereo unspecified)	230	6.67	–	–
O=C(O)CCCc1ccc(CCc2ccccc2)cc1	1200	6.01	–	–
O=C([O-])CCC(O)c1ccc(OCc2ccc(I)cc2)cc1.[Li+] (racemic)	62	7.21	–	–
O=C([O-])CCC(O)c1ccc(Br)cc1.[Li+] (racemic)	1100	5.96	–	–
O=C([O-])CCC(O)c1ccc(/C=C/c2ccncc2)cc1.[Li+] (stereo unspecified)	340	6.49	–	–
O=C([O-])CCC(O)c1ccc(OCc2ccccc2)cc1.[Li+] (racemic)	110	6.96	> 100000	> 100000
O=C([O-])CCC(O)c1ccc(OCc2cccc(F)c2)cc1.[Li+] (racemic)	63	7.22	–	–
O=C(O)CCC(O)c1ccc(OCc2cccc(Br)c2)cc1 (racemic)	51	7.32	–	–
O=C([O-])CCC(O)c1ccc(-c2ccccc2)cc1.[Li+] (racemic)	440	6.36	–	–
O=C([O-])CCC(O)c1ccc(OCc2cccc(I)c2)cc1.[Li+] (racemic)	75	7.12	–	–
O=C([O-])CCC(O)c1ccc(OCc2ccco2)cc1.[Li+] (racemic)	200	6.72	–	–
O=C([O-])CCC(O)c1ccc(CCc2ccccc2)cc1.[Li+] (racemic)	75	7.13	> 100000	> 100000
O=C([O-])CC[C@@H](O)c1ccc(OCc2ccccc2I)cc1.[Li+] (racemic)	22	7.68	–	–
O=C([O-])CCC(O)c1ccc(/C=C/c2cccc(Cl)c2)cc1.[Li+] (stereo unspecified)	79	7.11	–	–
O=C([O-])CCC(O)c1ccc(OCc2ccc(Br)cc2)cc1.[Li+] (racemic)	34	7.48	–	–
O=C(O)CCC(=O)c1ccc(Br)cc1	17000	4.61	–	–
